Assay type in all cases: functional
The test system of assay [1] is Staphylococcus aureus. Nature of the assay: Antimicrobial activity against Staphylococcus aureus after 18 to 20 hrs at 37degC by disc diffusion method. The method in brief:
(§1)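 Agar diffusion disc assay: bacterial inoculum of 1 × 10⁸ bacteria/mL spread on Mueller Hinton agar. 6 mm filter paper discs loaded with sample dissolved in DMSO. Chloramphenicol at 10 mcg/disc served as control. Plates incubated 18–20 h at 37 °C. Read-out was the zone of inhibition in mm.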

Assay [2] relates to Escherichia coli. Briefly: Antimicrobial activity against Escherichia coli after 18 to 20 hrs at 37degC by disc diffusion method. The essentials:
as §1
For orientation: A growth-free zone around the sample is the usual read-out of agar diffusion tests.

In assay [3] the test system is Bacillus subtilis. Briefly: Antimicrobial activity against Bacillus subtilis after 18 to 20 hrs at 37degC by disc diffusion method. The method in brief:
as §1

The test system of assay [4] is Pseudomonas aeruginosa. Briefly: Antimicrobial activity against Pseudomonas aeruginosa after 18 to 20 hrs at 37degC by disc diffusion method. The essentials:
as §1

The subject of assay [5] is Aspergillus niger. Briefly: Antimicrobial activity against Aspergillus niger after 18 to 20 hrs at 37degC by disc diffusion method. The method in brief: (§2)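 Fungal inoculum of 1 × 10⁶/mL spread on potato dextrose agar. 6 mm filter paper discs received sample dissolved in DMSO. Nystatin at 100 U/disc was the antifungal control. Plates incubated 18–20 h at 37 °C, then the zone of inhibition was measured in mm.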

Assay [6] deals with Candida albicans. Briefly: Antimicrobial activity against Candida albicans after 18 to 20 hrs at 37degC by disc diffusion method. The method in brief: as §2

Active and inactive are the calls of the source. No cut-off for these calls is given here.

We go through 22 compounds from ChEMBL document CHEMBL1287793, “Green synthesis and biological evaluation of some novel azoles as antimicrobial agents” (2010).

On to `COc1ccc(-n2c(-c3cn(C4CC4)c4c(OC)c(F)c(F)cc4c3=O)n[nH]c2=S)cc1`, for which the “diameter of the inhibition zone (DIZ)” value was determined as 23.4 mm in assay [1] and 21.6 mm in assay [5]. Further, the “diameter of the inhibition zone (DIZ)” value in assay [2], in assay [3], in assay [4] and in assay [6] was “inactive” each time.
Regarding `COc1c(F)c(F)cc2c(=O)c(C(=O)NNC(=S)Nc3cccc(C)c3)cn(C3CC3)c12`, the “diameter of the inhibition zone (DIZ)” value in assay [1], in assay [2], in assay [3], in assay [4], in assay [5] and in assay [6] was “inactive” each time.
Consider `O=C(N[C@H](CO)[C@H](O)c1ccc([N+](=O)[O-])cc1)C(Cl)Cl` [CHLORAMPHENICOL], for which the “diameter of the inhibition zone (DIZ)” value in assay [1] is 32.8 mm; in assay [2], 29.14 mm; in assay [3], 30.11 mm; in assay [4] it was 24.68 mm.
Turning to `COc1c(F)c(F)cc2c(=O)c(-c3nnc(Nc4cccc(C)c4)o3)cn(C3CC3)c12`, the “diameter of the inhibition zone (DIZ)” value in assay [1], in assay [2], in assay [4], in assay [5] and in assay [6] was “inactive” throughout. Besides, the “diameter of the inhibition zone (DIZ)” value in assay [3] is on record as 21 mm.
As for `COc1ccc(NC(=S)NNC(=O)c2cn(C3CC3)c3c(OC)c(F)c(F)cc3c2=O)cc1`, the “diameter of the inhibition zone (DIZ)” value is 14.3 mm in assay [1], 16.6 mm in assay [2], 15.3 mm in assay [3] and 22.8 mm in assay [4]. Moreover, the “diameter of the inhibition zone (DIZ)” value in assay [5] and in assay [6] was “inactive” throughout.
On to `COc1c(F)c(F)cc2c(=O)c(-c3nnc(Nc4ccccc4)o3)cn(C3CC3)c12`, for which the “diameter of the inhibition zone (DIZ)” value in assay [1] stood at 18.8 mm; in assay [3] it was 25.4 mm; in assay [5] it was 14.7 mm. For the same compound, the “diameter of the inhibition zone (DIZ)” value in assay [2] was “inactive”.
Take `COc1ccc(Nc2nnc(-c3cn(C4CC4)c4c(OC)c(F)c(F)cc4c3=O)s2)cc1`: the “diameter of the inhibition zone (DIZ)” value in assay [1], in assay [2], in assay [3], in assay [4], in assay [5] and in assay [6] was “inactive” throughout.
On to `COc1c(F)c(F)cc2c(=O)c(C(=O)NNC(=S)Nc3ccc(Cl)cc3)cn(C3CC3)c12`, for which the “diameter of the inhibition zone (DIZ)” value in assay [1] is given as 15.9 mm; in assay [2], 15 mm; in assay [3], 15.1 mm; in assay [4], 22.6 mm. The “diameter of the inhibition zone (DIZ)” value in assay [5] and in assay [6] was “inactive” each time.
With NYSTATIN, the inhibition zone (IZ) in assay [5] came to 21.1 mm.
`COc1c(F)c(F)cc2c(=O)c(-c3nnc(Nc4ccccc4C)s3)cn(C3CC3)c12`: the “diameter of the inhibition zone (DIZ)” value in assay [1], in assay [2], in assay [3], in assay [4], in assay [5] and in assay [6] was “inactive” each time.
With `COc1c(F)c(F)cc2c(=O)c(-c3n[nH]c(=S)n3-c3ccccc3)cn(C3CC3)c12`, the “diameter of the inhibition zone (DIZ)” value in assay [1] stood at 21 mm; in assay [5], 19.9 mm. Moreover, the “diameter of the inhibition zone (DIZ)” value in assay [2], in assay [3], in assay [4] and in assay [6] was “inactive” in each case.
Take `COc1c(F)c(F)cc2c(=O)c(-c3n[nH]c(=S)n3-c3ccccc3C)cn(C3CC3)c12`: the “diameter of the inhibition zone (DIZ)” value stood at 21.2 mm in assay [1] and 20.8 mm in assay [5]. Besides, the “diameter of the inhibition zone (DIZ)” value in assay [2], in assay [3], in assay [4] and in assay [6] was “inactive” throughout.
As for `COc1c(F)c(F)cc2c(=O)c(-c3n[nH]c(=S)n3-c3cccc(C)c3)cn(C3CC3)c12`, the “diameter of the inhibition zone (DIZ)” value in assay [1] amounted to 19.8 mm; in assay [5], 21.8 mm. Moreover, the “diameter of the inhibition zone (DIZ)” value in assay [2], in assay [3], in assay [4] and in assay [6] was “inactive” each time.
Consider `COc1c(F)c(F)cc2c(=O)c(C(=O)NNC(=S)Nc3ccccc3C)cn(C3CC3)c12`, for which the “diameter of the inhibition zone (DIZ)” value stood at 17.2 mm in assay [1]; 18.5 mm in assay [2]; 20.1 mm in assay [3]; 20.1 mm in assay [4]; 18 mm in assay [5].
Regarding `COc1c(F)c(F)cc2c(=O)c(-c3nnc(Nc4ccccc4)s3)cn(C3CC3)c12`, the “diameter of the inhibition zone (DIZ)” value in assay [1] stood at 17 mm; in assay [2] it was 24 mm; in assay [3], 27 mm; in assay [4], 22 mm; in assay [5], 26.1 mm; in assay [6] it was 16.3 mm.
`COc1c(F)c(F)cc2c(=O)c(-c3n[nH]c(=S)n3-c3ccc(Cl)cc3)cn(C3CC3)c12`: the “diameter of the inhibition zone (DIZ)” value in assay [1] was 22.2 mm; in assay [5], 21.5 mm. For the same compound, the “diameter of the inhibition zone (DIZ)” value in assay [2], in assay [3], in assay [4] and in assay [6] was “inactive” throughout.
For `COc1c(F)c(F)cc2c(=O)c(-c3nnc(Nc4ccccc4C)o3)cn(C3CC3)c12`, the “diameter of the inhibition zone (DIZ)” value in assay [1], in assay [2], in assay [3], in assay [4], in assay [5] and in assay [6] was “inactive” throughout.
Consider `COc1c(F)c(F)cc2c(=O)c(C(=O)NNC(=S)Nc3ccccc3)cn(C3CC3)c12`, for which the “diameter of the inhibition zone (DIZ)” value is 23.9 mm in assay [1]; 24.1 mm in assay [2]; 24.1 mm in assay [3]; 24.2 mm in assay [4]; 14.2 mm in assay [6]. For the same compound, the “diameter of the inhibition zone (DIZ)” value in assay [5] is “inactive”.
With `COc1c(F)c(F)cc2c(=O)c(-c3nnc(Nc4ccc(Cl)cc4)s3)cn(C3CC3)c12`, the “diameter of the inhibition zone (DIZ)” value in assay [1] turned out to be 21 mm; in assay [3], 28 mm; in assay [6], 22 mm. Moreover, the “diameter of the inhibition zone (DIZ)” value in assay [2], in assay [4] and in assay [5] was “inactive” each time.
Consider `COc1c(F)c(F)cc2c(=O)c(-c3nnc(Nc4cccc(C)c4)s3)cn(C3CC3)c12`, for which the “diameter of the inhibition zone (DIZ)” value in assay [1], in assay [3], in assay [5] and in assay [6] was “inactive” in each case. Moreover, the “diameter of the inhibition zone (DIZ)” value in assay [2] was 23.8 mm; in assay [4], 27.1 mm.
For `COc1ccc(Nc2nnc(-c3cn(C4CC4)c4c(OC)c(F)c(F)cc4c3=O)o2)cc1`, the “diameter of the inhibition zone (DIZ)” value is 28 mm in assay [1], 26.7 mm in assay [3], 28.1 mm in assay [5] and 25.3 mm in assay [6]. For the same compound, the “diameter of the inhibition zone (DIZ)” value in assay [2] is “inactive”.
For the compound `COc1c(F)c(F)cc2c(=O)c(-c3nnc(Nc4ccc(Cl)cc4)o3)cn(C3CC3)c12`, the “diameter of the inhibition zone (DIZ)” value in assay [1] was 21.06 mm; in assay [3], 24.6 mm; in assay [4], 26.1 mm; in assay [6], 22.5 mm. Also, the “diameter of the inhibition zone (DIZ)” value in assay [2] was “inactive”.
